Activity calls are given as the source filed them. The calls are words filed in the database; no cut-off is given here.
Experiments:
[1] = Inhibition of HIV reverse transcriptase RNase H activity; set-up: species or system Human immunodeficiency virus
Procedure, shortened: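 Wild-type HIV-1 BH10 RT (20-40 nM), expressed in E. coli, was incubated at 37°C in 50 mM Tris-HCl pH 8.0, 50 mM NaCl, 5 mM MgCl2 and 5% DMSO. Cleaved substrate was quantified over 0.2-100 μM compound against a DMSO-only control. IC50 was taken from dose-response curves.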

[2] = tested on: Human immunodeficiency virus 1; experiment: Antiviral activity against HIV1 3B infected in human MT4 cells incubated for 5 days by MTT assay; format: functional, organism-based; conditions: Human immunodeficiency virus 1, 3B, MT4, 120 h
Procedure, shortened: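 MT-4 cells resuspended at 6×10^5 cells/mL and infected with 100-300 CCID50 of HIV-1 IIIB or HIV-2 ROD. Serial five-fold compound dilutions were tested in triplicate wells. After 5 days, viability was measured by MTT reduction with absorbance read at 540 and 690 nm, using the median OD of two or three wells.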

[3] = Cytotoxicity in mock-infected human MT4 cells assessed as reduction in cell viability incubated for 5 days by MTT assay; format: cell-based
Procedure, shortened: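 Mock-infected MT-4 cells at 6×10^5 cells/mL were exposed to serial five-fold compound dilutions in triplicate wells in parallel with the infected series. After 5 days, viability was read by MTT at 540 and 690 nm from the median OD of two or three wells.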

[4] = target: Human immunodeficiency virus type 1 reverse transcriptase (Human immunodeficiency virus 1, UniProt Q72547); experiment: Inhibition of HIV1 reverse transcriptase RNase H activity expressed in Escherichia coli using 32P-labeled template 31Trna RNA and DNA oligonucleotide 21P
[5] = Apparent permeability in human Caco2 cells by LC analysis; format: ADME, cell-based; conditions: Caco-2
Procedure, shortened: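 Transport was measured across Caco-2 cell monolayers, with nadolol and metoprolol as controls. Papp (cm/s) was calculated as (dCr/dt)×Vr/(A×C0), where dCr/dt is the cumulative receiver-chamber concentration over time.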

[6] = target: T1, Human immunodeficiency virus type 1 integrase (Human immunodeficiency virus 1, UniProt Q7ZJM1); experiment: Inhibition of strand transfer activity of HIV1 integrase expressed in Escherichia coli using DNA complexes containing 32P-labeled INT1ST and non-labeled INT2
T1 sequence (Q7ZJM1 whole entry): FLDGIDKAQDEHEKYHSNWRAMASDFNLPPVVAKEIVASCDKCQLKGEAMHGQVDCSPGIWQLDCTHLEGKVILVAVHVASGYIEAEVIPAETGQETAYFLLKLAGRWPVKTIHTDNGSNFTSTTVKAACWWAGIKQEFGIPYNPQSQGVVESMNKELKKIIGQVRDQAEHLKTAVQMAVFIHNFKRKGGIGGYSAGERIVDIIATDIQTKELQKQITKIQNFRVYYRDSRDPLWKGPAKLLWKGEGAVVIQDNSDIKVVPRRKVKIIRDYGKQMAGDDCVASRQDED

[7] = target: T1, Human immunodeficiency virus type 1 integrase; experiment: Inhibition of HIV integrase strand transfer activity
[8] = target: Human immunodeficiency virus type 1 integrase (Human immunodeficiency virus 1) (UniProt Q7ZJM1); experiment: Inhibition of strand transfer activity of HIV1 integrase expressed in Escherichia coli at 0.1 to 10 uM using DNA complexes containing 32P-labeled INT1ST and non-labeled INT2
Human immunodeficiency virus type 1 integrase (Human immunodeficiency virus 1), sequence (Q7ZJM1 as listed by the source): as the sequence (Q7ZJM1 whole entry) above
Procedure, shortened: (§1)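 Wild-type HIV-1 IN, expressed in E. coli, was assayed for strand transfer with DNA complexes of 32P-labeled INT1ST and unlabeled INT2 at 1% DMSO. Percent inhibition was measured at […].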

[9] = target: Human immunodeficiency virus type 1 integrase (Human immunodeficiency virus 1) (UniProt Q7ZJM1); experiment: Inhibition of strand transfer activity of HIV1 integrase expressed in Escherichia coli at 10 uM using DNA complexes containing 32P-labeled INT1ST and non-labeled INT2; procedure, shortened: as §1

IC50 [4] [µM] | Compound | EC50 [2] [µM] | CC50 at 120 h [3] [µM] | also measured
– | COc1ccc(Cc2nc(O)c(O)c(C(=O)O)n2)cc1Br | – | – | IC50 [1]: 1.4 µM
– | Cc1nnc(C(=O)NC(C)(C)c2nc(C(=O)NCc3ccc(F)cc3)c(O)c(=O)n2C)o1 | 0.015 | 6.51 | –
1.98 | CC(C)c1ccc(O)c(=O)c(O)c1 [BETA-THUJAPLICINOL] | > 2.83 | 2.83 | IC50 [1]: 3.8 µM
0.41 | O=c1[nH]c2ccc(NS(=O)(=O)c3ccc4ccccc4c3)cc2c(=O)n1O | > 208 | 208 | Papp [5]: < 1.9 nm/s; IC50 [6]: 0.85 µM
3.73 | O=C(Nc1ccc2c(=O)n(O)c(=O)[nH]c2c1)c1ccc(F)cc1 | > 43 | 43 | –
– | O=C(NCc1c(F)cc(F)cc1F)c1cn2c(c(O)c1=O)C(=O)N1[C@H]3CC[C@H](C3)O[C@@H]1C2 [BICTEGRAVIR] | – | – | IC50 [7]: 0.0075 µM
5.88 | CC(C)(C)c1ccc(S(=O)(=O)Nc2ccc3c(=O)n(O)c(=O)[nH]c3c2)cc1 | > 307 | 307 | inhibition [8]: Active; inhibition [9]: 50 to 60%
4.1 | Cc1cccc(S(=O)(=O)Nc2ccc3c(=O)n(O)c(=O)[nH]c3c2)c1 | > 310 | 310 | –
20.1 | O=c1[nH]c2cc(NS(=O)(=O)c3ccc4ccccc4c3)ccc2c(=O)n1O | > 220 | 220 | inhibition [8]: Active; inhibition [9]: 50 to 60%
4.29 | O=C(Nc1ccc2[nH]c(=O)n(O)c(=O)c2c1)c1ccccc1F | > 168 | 168 | –
2.74 | Cc1ccc(C(=O)Nc2ccc3c(=O)n(O)c(=O)[nH]c3c2)cc1 | > 10.9 | 10.9 | –
2.25 | O=c1[nH]c2ccc(NS(=O)(=O)c3ccc(F)cc3)cc2c(=O)n1O | > 199 | 199 | –
– | COCCc1ccc(OCC(O)CNC(C)C)cc1 (stereo unspecified) [METOPROLOL] | – | – | Papp [5]: 147 nm/s
– | O=C1Cc2cc(Cc3ccc(-c4ccccc4)cc3)ccc2C(=O)N1O | – | – | IC50 [1]: 0.8 µM
2.52 | O=C(Nc1ccc2c(=O)n(O)c(=O)[nH]c2c1)c1ccccc1 | > 36.6 | 36.6 | –
11.7 | O=c1[nH]c2cc(NS(=O)(=O)c3ccc(-c4ccccc4)cc3)ccc2c(=O)n1O | > 305 | > 305 | –
3.24 | Cc1cc(C)c(S(=O)(=O)Nc2ccc3c(=O)n(O)c(=O)[nH]c3c2)c(C)c1 | > 154 | 154 | –
5.33 | O=c1[nH]c2cc(NS(=O)(=O)c3cccc(C(F)(F)F)c3)ccc2c(=O)n1O | > 80.2 | 80.2 | –
5.68 | O=c1[nH]c2cc(NS(=O)(=O)c3ccc(F)cc3)ccc2c(=O)n1O | > 356 | > 356 | –
– | NCc1ccc(-c2ccc(Cc3cc(=O)n(O)c4ncccc34)cc2)cc1 | – | – | IC50 [1]: 0.045 µM
1.19 | O=c1[nH]c2ccc(NS(=O)(=O)c3ccccc3)cc2c(=O)n1O | > 213 | 213 | –
– | CCOC(=O)C(=O)CC(=O)/C=C/c1cccn1Cc1ccccc1Cl | – | – | IC50 [1]: 7.3 µM
– | NS(=O)(=O)c1ccc(-c2ccc(Cn3cc(O)c(=O)c(C(=O)O)c3)cc2)cc1 | – | – | IC50 [1]: 0.65 µM
2 | O=c1[nH]c2ccc(NS(=O)(=O)c3cccc(C(F)(F)F)c3)cc2c(=O)n1O | > 176 | 176 | –
– | CC(C)(C)NCC(O)COc1cccc2c1CC(O)C(O)C2 (stereo unspecified) [NADOLOL] | – | – | Papp [5]: 0.9 nm/s
3.73 | O=C(Nc1ccc2c(=O)n(O)c(=O)[nH]c2c1)c1cccc(F)c1 | > 39.8 | 39.8 | –
6.09 | O=C(Nc1ccc2c(=O)n(O)c(=O)[nH]c2c1)c1ccc(C(F)(F)F)cc1 | > 316 | 316 | –

Source: ChEMBL document CHEMBL4385647, “Design, synthesis and biological evaluation of 3-hydroxyquinazoline-2,4(1H,3H)-diones as dual inhibitors of HIV-1 reverse transcriptase-associated RNase H and integrase” (Bioorg Med Chem, 2019)
